In ChEMBL document CHEMBL1139875, “Discovery of 4-aminobutyric acid derivatives possessing anticonvulsant and antinociceptive activities: a hybrid pharmacophore approach” (2007):
Calls of active or inactive are those of the source. The rule behind the calls is not given here.

How the values were obtained:
[1] = test system: Rattus norvegicus; experiment: Effect on spontaneous pain in Sprague-Dawley rat SNL model assessed as duration of paw withdrawal at 100 mg/kg, ip after 2.5 hrs; assay type: functional; details: route intraperitoneal
Procedure, shortened: (§1)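 Rats underwent left L5 spinal nerve ligation (Kim and Chung) under i.p. pentobarbital (65 mg/kg). Spontaneous pain is recorded for 5 min after 10 min acclimatization, as cumulative duration the ipsilateral paw is lifted, excluding locomotor lifts. Dosing is 100 mg/kg i.p. in 30% v/v PEG 400/water, with testing at 0.5–2.5 h. Four rats, mean ± SEM versus predrug, one-way ANOVA with Bonferroni.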

[2] = test system: Mus musculus; experiment: Neurotoxicity in Swiss Albino mouse at 300 mg/kg, ip after 4 hrs by rotarod test; assay type: functional, organism-based; set-up: dose 300 mg/kg
Procedure, shortened: (§2)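 Swiss mice (20-25 g) are trained on an accelerating rotorod (10 rpm, 3.2 cm rod), then injected i.p. at 30, 100 or 300 mg/kg, with three per group. Neurotoxicity means failure to keep equilibrium for at least 1 min in each of three trials, checked at 0.5 and 4 h. The value reported is the minimum dose affecting half or more of the mice.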

[3] = test system: Mus musculus; experiment: Anticonvulsant activity in Swiss Albino mouse at 300 mg/kg, ip after 4 hrs by scSTY test; assay type: functional, organism-based; set-up: dose 300 mg/kg
Procedure, shortened: (§3)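 Mice (Swiss, 20-25 g) given i.p. doses of 30, 100 and 300 mg/kg under ADD program protocols, three per group, examined at 0.5 and 4 h in MES, scPTZ, scSTY or scPIC seizure tests. Value is the minimum dose protecting half or more of the mice.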

[4] = test system: Mus musculus; experiment: Anticonvulsant activity in Swiss Albino mouse at 300 mg/kg, ip after 0.5 hr by scSTY test; assay type: functional, organism-based; set-up: dose 300 mg/kg; procedure, shortened: as §3
[5] = test system: Mus musculus; experiment: Anticonvulsant activity in Swiss Albino mouse at 300 mg/kg, ip after 0.5 hr by scPIC test; assay type: functional, organism-based; set-up: dose 300 mg/kg; procedure, shortened: as §3
[6] = test system: Rattus norvegicus; experiment: Effect on spontaneous pain in Sprague-Dawley rat SNL model assessed as duration of paw withdrawal at 100 mg/kg, ip after 1.5 hrs; assay type: functional; details: route intraperitoneal; procedure, shortened: as §1
[7] = test system: Rattus norvegicus; experiment: Anti-cold allodynia effect in Sprague-Dawley rat SNL model assessed as duration of paw withdrawal 100 mg/kg, ip after 2 hrs; assay type: functional; details: route intraperitoneal
Procedure, shortened: (§4)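 Left L5 spinal nerve ligation under pentobarbital (65 mg/kg i.p.). Allodynic rats dosed i.p. 100 mg/kg, vehicle 30% v/v PEG 400 in water. Acetone (100-200 µL) misted onto midplantar affected paw after 10 min acclimatization; paw withdrawal duration, mean of three samples at least 3 min apart; n = 4 rats.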

[8] = test system: Mus musculus; experiment: Neurotoxicity in Swiss Albino mouse at 100 mg/kg, ip after 0.5 hr by rotarod test; assay type: functional, organism-based; set-up: dose 100 mg/kg; procedure, shortened: as §2
[9] = test system: Rattus norvegicus; experiment: Antihyperalgesic effects in Sprague-Dawley rat SNL model assessed as duration of paw withdrawal at 100 mg/kg, ip after 2 hrs, ip; assay type: functional; details: route intraperitoneal
Procedure, shortened: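 L5 SNL rats (n = 4), dosed 100 mg/kg i.p. (vehicle 30% v/v PEG 400 in water). Pin-prick to midplantar ipsilateral left hindpaw; withdrawal duration, mean of three responses; ≥2 s defined abnormal. Mean ± SEM; one-way ANOVA with Bonferroni versus predrug.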

[10] = test system: Rattus norvegicus; experiment: Effect on spontaneous pain in Sprague-Dawley rat SNL model assessed as duration of paw withdrawal at 100 mg/kg, ip after 1 hr; assay type: functional; details: route intraperitoneal; procedure, shortened: as §1
[11] = test system: Rattus norvegicus; experiment: Effect on spontaneous pain in Sprague-Dawley rat SNL model assessed as duration of paw withdrawal at 100 mg/kg, ip after 2 hrs; assay type: functional; details: route intraperitoneal; procedure, shortened: as §1
[12] = test system: Mus musculus; experiment: Anticonvulsant activity in Swiss Albino mouse at 300 mg/kg, ip after 0.5 hr by scPTZ test; assay type: functional, organism-based; set-up: dose 300 mg/kg; procedure, shortened: as §3
[13] = test system: Rattus norvegicus; experiment: Effect on spontaneous pain in Sprague-Dawley rat SNL model assessed as duration of paw withdrawal at 100 mg/kg, ip after 0.5 hr; assay type: functional; details: route intraperitoneal; procedure, shortened: as §1
[14] = test system: Mus musculus; experiment: Analgesic activity in Swiss Albino mouse assessed as number of acetic acid-induced writhing per 30 min after 100 mg/kg, ip; assay type: functional; details: route intraperitoneal
Procedure, shortened: (§5)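 Mice in groups of six dosed i.p. at 100 mg/kg, controls receiving 30% v/v PEG 400 in water. Writhing induced by i.p. 0.1 mL of 3% v/v acetic acid 1 h after drug. Writhes (abdominal stretch with at least one hind limb extended) counted over 30 min; % inhibition calculated. Mean ± SEM, Student's t test.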

[15] = test system: Rattus norvegicus; experiment: Anti-cold allodynia effect in Sprague-Dawley rat SNL model assessed as duration of paw withdrawal 100 mg/kg, ip after 0.5 hr; assay type: functional; details: route intraperitoneal; procedure, shortened: as §4
[16] = test system: Mus musculus; experiment: Anticonvulsant activity in Swiss Albino mouse at 300 mg/kg, ip after 4 hrs by scPIC test; assay type: functional, organism-based; set-up: dose 300 mg/kg; procedure, shortened: as §3
[17] = test system: Mus musculus; experiment: Analgesic activity in Swiss Albino mouse assessed as inhibition of acetic acid-induced writhing responses at 100 mg/kg, ip; assay type: functional; details: route intraperitoneal; procedure, shortened: as §5
[18] = test system: Mus musculus; experiment: Anticonvulsant activity in Swiss Albino mouse at 30 mg/kg, ip after 0.5 hr by scSTY test; assay type: functional, organism-based; set-up: dose 30 mg/kg; procedure, shortened: as §3
[19] = test system: Rattus norvegicus; experiment: Anti-dynamic allodynia effect in Sprague-Dawley rat SNL model assessed as latency to paw withdrawal 100 mg/kg, ip after 1 hr; assay type: functional; details: route intraperitoneal
Procedure, shortened: (§6)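 Left L5 spinal nerve ligation rats, tested preoperatively and 9 days postoperatively, then given 100 mg/kg i.p. (vehicle 30% v/v PEG 400 in water). After 10 min acclimatization, plantar surface of affected paw stroked mildly with a cotton-bud; paw lift response recorded. n = 4; retested 0.5-2.5 h post-dose.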

[20] = test system: Rattus norvegicus; experiment: Anti-cold allodynia effect in Sprague-Dawley rat CCI model assessed as duration of paw withdrawal 100 mg/kg, ip after 1 hr; assay type: functional; details: route intraperitoneal
Procedure, shortened: (§7)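 CCI by sciatic nerve ligation under pentobarbital (65 mg/kg i.p.). Rats tested at baseline and 9 days post-surgery; those with allodynia dosed i.p. 100 mg/kg, vehicle 30% v/v PEG 400 in water. Acetone (100-200 µL) misted on midplantar affected paw; withdrawal duration recorded, three samples averaged, at least 3 min apart; n = 4.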

[21] = test system: Mus musculus; experiment: Anticonvulsant activity in Swiss Albino mouse at 30 mg/kg, ip after 4 hrs by scSTY test; assay type: functional, organism-based; set-up: dose 30 mg/kg; procedure, shortened: as §3
[22] = test system: Rattus norvegicus; experiment: Anti-dynamic allodynia effect in Sprague-Dawley rat SNL model assessed as latency to paw withdrawal 100 mg/kg, ip after 0.5 hr; assay type: functional; details: route intraperitoneal; procedure, shortened: as §6
[23] = test system: Rattus norvegicus; experiment: Anti-cold allodynia effect in Sprague-Dawley rat CCI model assessed as duration of paw withdrawal 100 mg/kg, ip after 2.5 hr; assay type: functional; details: route intraperitoneal; procedure, shortened: as §7
[24] = test system: Mus musculus; experiment: Neurotoxicity in Swiss Albino mouse at 300 mg/kg, ip after 0.5 hr by rotarod test; assay type: functional, organism-based; set-up: dose 300 mg/kg; procedure, shortened: as §2
[25] = test system: Rattus norvegicus; experiment: Anti-dynamic allodynia effect in Sprague-Dawley rat SNL model assessed as latency to paw withdrawal 100 mg/kg, ip after 2 hrs; assay type: functional; details: route intraperitoneal; procedure, shortened: as §6
[26] = test system: Rattus norvegicus; experiment: Anti-cold allodynia effect in Sprague-Dawley rat CCI model assessed as duration of paw withdrawal 100 mg/kg, ip after 1.5 hr; assay type: functional; details: route intraperitoneal; procedure, shortened: as §7
[27] = test system: Rattus norvegicus; experiment: Anti-cold allodynia effect in Sprague-Dawley rat CCI model assessed as duration of paw withdrawal 100 mg/kg, ip after 2 hr; assay type: functional; details: route intraperitoneal; procedure, shortened: as §7
[28] = test system: Mus musculus; experiment: Anticonvulsant activity in Swiss Albino mouse at 30 mg/kg, ip after 4 hrs by scPIC test; assay type: functional, organism-based; set-up: dose 30 mg/kg; procedure, shortened: as §3
[29] = test system: Mus musculus; experiment: Anticonvulsant activity in Swiss Albino mouse at 30 mg/kg, ip after 0.5 hr by scPIC test; assay type: functional, organism-based; set-up: dose 30 mg/kg; procedure, shortened: as §3
[30] = test system: Mus musculus; experiment: Anticonvulsant activity in Swiss Albino mouse at 100 mg/kg, ip after 4 hrs by scPIC test; assay type: functional, organism-based; set-up: dose 100 mg/kg; procedure, shortened: as §3

Row | Structure (SMILES) | Activity [1] [s] | Activity [2] | Activity [3] | Activity [6] [s] | Activity [7] [s] | Activity [9] [s] | Activity [10] [s] | Activity [11] [s] | Activity [12] | Activity [13] [s] | Activity [14] | Activity [15] [s] | inhibition in vivo at 100 mg/kg [17] [%] | Activity [19] [s] | Activity [20] [s] | Activity [22] [s] | Activity [23] [s] | Activity [25] [s] | Activity [26] [s] | Activity [27] [s] | other results
1 | O=C(O)CCCNC(=O)N/N=C1\C(=O)Nc2ccccc21 | 9.8 | Active | inactive | 0.9 | 17.1 | 19.7 | 0.9 | 0.7 | Active | 1.2 | 47.3 | 11 | 74 | – | – | – | – | – | – | – | Activity [4]: inactive; Activity [5]: Active; Activity [8]: Active; Activity [16]: Active
2 | O=C(O)CCCNC(=O)N/N=C/c1ccccc1O | – | Active | – | – | 25.4 | – | – | – | inactive | – | 19 | 22.2 | 89 | 14.3 | 15.8 | 11.2 | 12.2 | 11.8 | 11.2 | 13.7 | Activity [18]: Active; Activity [21]: Active; Activity [24]: inactive; Activity [28]: Active; Activity [29]: Active
3 | Nc1nnc(-c2cccc(Cl)c2Cl)c(N)n1 [LAMOTRIGINE] | 24.4 | – | – | 2.6 | 17.3 | 6.4 | 13.3 | 22.9 | – | 15.6 | – | 19.2 | – | 1.6 | 33.6 | 1.9 | 23.7 | 0.7 | 32.4 | 29.9 | –
4 | NCC1(CC(=O)O)CCCCC1 [GABAPENTIN] | 10.1 | – | – | 10.2 | 7.6 | 9.9 | 12.9 | 9.1 | – | 29.7 | – | 16.7 | – | 4.6 | 10 | 1.5 | 7.2 | 6.6 | 9.3 | 7.5 | –
5 | NC(=O)N1c2ccccc2C=Cc2ccccc21 [CARBAMAZEPINE] | 94.9 | – | – | 22.3 | 19.4 | 5.5 | 7.9 | 85.4 | – | 14.6 | – | 13.5 | – | 13.4 | 10.6 | 14.7 | 21.8 | 1.9 | 28.9 | 27.8 | –
6 | CN(C)c1ccc(/C=N/NC(=O)NCCCC(=O)O)cc1 | 43 | inactive | inactive | 16.4 | – | 4.4 | 21.2 | 29.2 | inactive | 12.4 | 13 | – | 93 | 8.8 | 19.7 | 10.7 | 18.1 | 2.9 | 14.4 | 17.9 | Activity [4]: inactive; Activity [30]: Active; Activity [24]: inactive; Activity [29]: Active
